This passage reports IC50, inhibition and Activity results from ChEMBL document CHEMBL4002622, “A tetramic acid derivative with protein tyrosine phosphatase 1B inhibitory activity and a new nortriterpene glycoside from the Indonesian marine sponge Petrosia sp” (Bioorg Med Chem Lett, 2017).

For assay [1], the target named is T1, Tyrosine-protein phosphatase non-receptor type 1 (Homo sapiens, UniProt P18031).
T1 sequence (P18031 whole entry): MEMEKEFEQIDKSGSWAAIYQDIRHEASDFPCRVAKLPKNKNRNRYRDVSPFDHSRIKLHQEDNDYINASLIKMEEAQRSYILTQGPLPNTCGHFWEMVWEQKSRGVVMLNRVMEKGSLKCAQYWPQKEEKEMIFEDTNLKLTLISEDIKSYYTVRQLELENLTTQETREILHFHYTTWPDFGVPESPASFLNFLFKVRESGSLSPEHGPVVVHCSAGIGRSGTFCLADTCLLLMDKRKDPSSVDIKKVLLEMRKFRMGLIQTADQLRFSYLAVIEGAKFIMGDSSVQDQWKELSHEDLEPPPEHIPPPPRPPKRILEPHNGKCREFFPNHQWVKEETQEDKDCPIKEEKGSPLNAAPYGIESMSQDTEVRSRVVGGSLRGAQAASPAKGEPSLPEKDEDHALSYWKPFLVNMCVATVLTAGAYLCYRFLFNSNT
In words: Inhibition of PTP1B (unknown origin) using pNPP as substrate preincubated for 10 mins followed by substrate addition measured after 30 mins. The method in brief:
(§1)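 Enzyme (0.5 μg/mL stock) in 50 mM citrate pH 6.0, 0.1 M NaCl, 1 mM DTT, 1 mM EDTA; sample added in CH3OH, preincubated 10 min at 37 °C. pNPP (4.0 mM stock) started reaction, 30 min at 37 °C, stopped with 10 M NaOH; p-nitrophenol read at 405 nm. Inhibition (%) = [1 − (sample − blank)/(control − blank)] × 100; oleanolic acid positive control.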

Assay [2] deals with T2, Tyrosine-protein phosphatase non-receptor type 1 (Homo sapiens) (UniProt P18031).
T2 sequence (whole entry): T1 sequence (P18031 whole entry)
In words: Inhibition of PTP1B (unknown origin) at 15.2 to 16 uM using pNPP as substrate preincubated for 10 mins followed by substrate addition measured after 30 mins. The method in brief:
as §1

For assay [3], the system named is A549. In words: Cytotoxicity against human A549 cells assessed as decrease in cell viability after 72 hrs by WST1 assay. The assay is classed as functional, cell-based. In outline: (§2)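 Seeded 1×10^4 cells per well, cultured overnight, then exposed to compound for 72 h; controls got 0.1% EtOH. Medium with WST-1 (0.5 mM WST-1, 0.02 mM 1-PMS) added, 60 min at 37 °C, absorbance 438 nm (reference 620 nm). Viability = treated absorbance/control absorbance × 100 (%).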

For assay [4], the system named is Huh-7. In words: Cytotoxicity against human HuH7 cells assessed as decrease in cell viability after 72 hrs by WST1 assay. The class given is functional, cell-based. The method in brief: as §2

Active and inactive are the calls of the source. The calls are words filed in the database; no cut-off is given here.

With `CCCCCCCC(C)CCC/C(O)=C1\C(=O)C(C)N(C)C1=O` (stereo not drawn) [MELOPHLIN C], 14.6 µM corresponded to half-maximal inhibition in assay [1] (IC50).
For `CC(=O)N[C@H]1[C@H](O[C@@H]2CO[C@@H](O[C@H]3CC[C@@]4(C)[C@@H](CCC5=C6[C@@H](O)C[C@H]([C@H](C)CC(=O)C=C(C)C)[C@@]6(C)CC[C@@]54O)C3(C)C)[C@H](O[C@@H]3O[C@H](CO[C@@H]4O[C@H](CO)[C@@H](O)[C@H](O)[C@H]4O[C@@H]4O[C@H](CO)[C@@H](O)[C@H](O)[C@H]4O)[C@@H](O)[C@H](O)[C@H]3NC(C)=O)[C@H]2O)O[C@H](CO)[C@H](O)[C@@H]1O`, the inhibition entry in assay [2] is “inactive”. Further, the outcome in assay [3] and in assay [4] was inactive.
As to `CC(=O)C[C@@H](C)[C@H]1CC[C@H]2C3=C(CC[C@]12C)[C@@]1(C)CC[C@H](O[C@@H]2OC[C@@H](O[C@@H]4O[C@H](CO)[C@H](O)[C@H](O)[C@H]4NC(C)=O)[C@H](O)[C@H]2O[C@@H]2O[C@H](CO[C@@H]4O[C@H](CO)[C@@H](O)[C@H](O)[C@H]4O[C@@H]4O[C@H](CO)[C@@H](O)[C@H](O)[C@H]4O)[C@@H](O)[C@H](O)[C@H]2NC(C)=O)C(C)(C)[C@@H]1CC3`, the inhibition result in assay [2] is “inactive”. For the same molecule, the outcome in assay [3] and in assay [4] was inactive.
For the molecule `CC(=O)N[C@H]1[C@H](O[C@@H]2CO[C@@H](O[C@H]3CC[C@]4(C)C5=C(CC[C@H]4C3(C)C)[C@@H]3CC[C@H]([C@H](C)CC(=O)C=C(C)C)[C@@]3(C)CC5)[C@H](O[C@@H]3O[C@H](CO[C@@H]4O[C@H](CO)[C@@H](O)[C@H](O)[C@H]4O[C@@H]4O[C@H](CO)[C@@H](O)[C@H](O)[C@H]4O)[C@@H](O)[C@H](O)[C@H]3NC(C)=O)[C@H]2O)O[C@H](CO)[C@H](O)[C@@H]1O`, the inhibition entry in assay [2] is “inactive”. In addition, the outcome in assay [3] and in assay [4] was inactive.
Regarding `CC(=O)N[C@H]1[C@H](O[C@@H]2CO[C@@H](O[C@H]3CC[C@]4(C)C5=C(CC[C@H]4C3(C)C)[C@@H]3CC[C@H]([C@H](C)CC(=O)CC(C)(C)O)[C@@]3(C)CC5)[C@H](O[C@@H]3O[C@H](CO[C@@H]4O[C@H](CO)[C@@H](O)[C@H](O)[C@H]4O[C@@H]4O[C@H](CO)[C@@H](O)[C@H](O)[C@H]4O)[C@@H](O)[C@H](O)[C@H]3NC(C)=O)[C@H]2O)O[C@H](CO)[C@H](O)[C@@H]1O`, in assay [2], the inhibition entry is “inactive”. Also, the outcome in assay [3] and in assay [4] was inactive.
